Measurements as given in PMC6445238 (Drug Design, Development and Therapy, 2019).
Entries after “also recorded” stand apart in the source; their conditions may differ.

Assays:
[1] = SAD study, safety and tolerability; assay type: in vivo, human
In short: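 SAD cohorts were 6 active and 2 placebo healthy males given a single oral dose, with 2 sentinel subjects dosed at least 24 h before the rest. Confinement ran day −1 to day 3, with outpatient visits on days 4 and 7 and follow-up on day 14. Safety covered vital signs, clinical labs, 12-lead ECG, physical exams, and reported or observed AEs, coded with MedDRA 19.1. Counts are subjects with AEs, % of the safety population. Placebo subjects were pooled.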

Multiple ascending dose = assay type: in vivo, human; conditions: for CSF KM-819 concentration: day 7, 1 hour postdose
In short: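 Plasma was sampled on day 1 predose and at 0.25–12 h, on days 2–6 predose, and on day 7 predose and at 0.25–24 h. CSF was taken by lumbar puncture on day 1 predose and on day 7, 1 h after the last dose. Plasma was measured by UPLC-MS/MS with a deuterated internal standard, linear over 2–20,000 ng/mL (LOQ 2 ng/mL). Parameters came from non-compartmental analysis. Accumulation index = day 7 AUCtau and Cmax,ss over day 1 AUC0–24 and Cmax.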

Cc1nn(Cc2ccc(Br)cc2)c(C)c1NC(=O)CSc1ccccc1 [KM-819]
Subjects with any TEAEs, number of subjects (%) ([1]; single 200 mg, young, N=6): 1 (16.7) | Syncope, number of subjects (%) ([1]; single 200 mg, young, N=6): 0 | Abdominal discomfort, number of subjects (%) ([1]; single 400 mg, young, N=6): 0 | Cough, number of subjects (%) ([1]; single 400 mg, young, N=6): 0 | Eye swelling, number of subjects (%) ([1]; single 400 mg, young, N=6): 0 | Face injury, number of subjects (%) ([1]; single 400 mg, young, N=6): 0 | Headache, number of subjects (%) ([1]; single 400 mg, young, N=6): 0 | Hot flush, number of subjects (%) ([1]; single 400 mg, young, N=6): 0 | Hyperbilirubinemia, number of subjects (%) ([1]; single 400 mg, young, N=6): 0 | Hypoesthesia, number of subjects (%) ([1]; single 400 mg, young, N=6): 0 | Influenza, number of subjects (%) ([1]; single 400 mg, young, N=6): 0 | Pain in extremity, number of subjects (%) ([1]; single 400 mg, young, N=6): 0 | Proteinuria, number of subjects (%) ([1]; single 400 mg, young, N=6): 0 | Subjects with any TEAEs, number of subjects (%) ([1]; single 400 mg, young, N=6): 0 | Syncope, number of subjects (%) ([1]; single 400 mg, young, N=6): 0 | overall safety and tolerability ([1]; single or multiple doses): generally well tolerated; also recorded: no remarkable or significant safety concerns; also recorded: safe and well tolerated | AUC0–24, geometric mean (CV%) (Multiple ascending dose; 30 mg QD, day 1, young): 1,761 (21.3) ng·h/mL | Cmax, geometric mean (CV%) (Multiple ascending dose; 30 mg QD, day 1, young): 512.0 (30.9) ng/mL | Tmax, median (min–max) (Multiple ascending dose; 30 mg QD, day 1, young): 2.00 (1.00–6.00) h | CSF KM-819 concentration (Multiple ascending dose; 30 mg QD): no CSF KM-819 concentrations were measurable | AUCtau, geometric mean (CV%) (Multiple ascending dose; 30 mg QD, day 7, young): 1,572 (24.8) ng·h/mL | Cmax,ss, geometric mean (CV%) (Multiple ascending dose; 30 mg QD, day 7, young): 418.5 (51.7) ng/mL | Tmax,ss, median (min–max) (Multiple ascending dose; 30 mg QD, day 7, young): 2.00 (1.00–6.00) h | AUC0–24, geometric mean (CV%) (Multiple ascending dose; 100 mg QD, day 1, young): 3,735 (38.5) ng·h/mL | Cmax, geometric mean (CV%) (Multiple ascending dose; 100 mg QD, day 1, young): 1,009 (33.0) ng/mL | Tmax, median (min–max) (Multiple ascending dose; 100 mg QD, day 1, young): 2.00 (1.00–4.00) h | mean CSF/Cmax ratio (Multiple ascending dose; 100 mg QD, day 7, CSF 1 hour postdose): 0.067% | AUCtau, geometric mean (CV%) (Multiple ascending dose; 100 mg QD, day 7, young): 3,477 (17.9) ng·h/mL | Cmax,ss, geometric mean (CV%) (Multiple ascending dose; 100 mg QD, day 7, young): 1,012 (39.5) ng/mL | Cmin,ss, geometric mean (CV%) (Multiple ascending dose; 100 mg QD, day 7, young): 9.983 (31.1) ng/mL | Tmax,ss, median (min–max) (Multiple ascending dose; 100 mg QD, day 7, young): 3.00 (1.00–4.00) h | Cmax,ss in elderly relative to young (Multiple ascending dose; 200 mg QD for 7 days, day 7): 191% | plasma exposure (AUCtau) in elderly relative to young (Multiple ascending dose; 200 mg QD for 7 days, day 7): 102% | AUC0–24, geometric mean (CV%) (Multiple ascending dose; 200 mg QD, day 1, elderly): 17,590 (53.3) ng·h/mL | Cmax, geometric mean (CV%) (Multiple ascending dose; 200 mg QD, day 1, elderly): 3,542 (76.4) ng/mL | Tmax, median (min–max) (Multiple ascending dose; 200 mg QD, day 1, elderly): 2.00 (1.00–6.00) h | AUC0–24, geometric mean (CV%) (Multiple ascending dose; 200 mg QD, day 1, young): 6,485 (62.2) ng·h/mL | Cmax, geometric mean (CV%) (Multiple ascending dose; 200 mg QD, day 1, young): 1,465 (77.2) ng/mL | Tmax, median (min–max) (Multiple ascending dose; 200 mg QD, day 1, young): 3.00 (2.00–6.00) h | mean CSF/Cmax ratio (Multiple ascending dose; 200 mg QD, day 7, CSF 1 hour postdose, elderly): 0.032% | mean CSF/Cmax ratio (Multiple ascending dose; 200 mg QD, day 7, CSF 1 hour postdose, young): 0.074% | AUCtau, geometric mean (CV%) (Multiple ascending dose; 200 mg QD, day 7, elderly): 16,250 (34.1) ng·h/mL | Cmax,ss, geometric mean (CV%) (Multiple ascending dose; 200 mg QD, day 7, elderly): 3,231 (52.5) ng/mL | Cmin,ss, geometric mean (CV%) (Multiple ascending dose; 200 mg QD, day 7, elderly): 44.82 (48.3) ng/mL | Tmax,ss, median (min–max) (Multiple ascending dose; 200 mg QD, day 7, elderly): 2.00 (1.00–4.00) h | AUCtau, geometric mean (CV%) (Multiple ascending dose; 200 mg QD, day 7, young): 8,023 (7.7) ng·h/mL | Cmax,ss, geometric mean (CV%) (Multiple ascending dose; 200 mg QD, day 7, young): 1,111 (64.3) ng/mL | Cmin,ss, geometric mean (CV%) (Multiple ascending dose; 200 mg QD, day 7, young): 32.44 (19.4) ng/mL | Tmax,ss, median (min–max) (Multiple ascending dose; 200 mg QD, day 7, young): 4.00 (4.00–4.00) h | AUC0–24, geometric mean (CV%) (Multiple ascending dose; 400 mg QD, day 1, young): 11,260 (37.1) ng·h/mL | Cmax, geometric mean (CV%) (Multiple ascending dose; 400 mg QD, day 1, young): 3,163 (50.7) ng/mL | Tmax, median (min–max) (Multiple ascending dose; 400 mg QD, day 1, young): 2.00 (1.00–6.00) h | mean CSF/Cmax ratio (Multiple ascending dose; 400 mg QD, day 7, CSF 1 hour postdose): 0.049% | AUCtau, geometric mean (CV%) (Multiple ascending dose; 400 mg QD, day 7, young): 19,530 (96.4) ng·h/mL | Cmax,ss, geometric mean (CV%) (Multiple ascending dose; 400 mg QD, day 7, young): 3,172 (37.9) ng/mL | Cmin,ss, geometric mean (CV%) (Multiple ascending dose; 400 mg QD, day 7, young): 75.14 (28.4) ng/mL | Tmax,ss, median (min–max) (Multiple ascending dose; 400 mg QD, day 7, young): 2.00 (0.50–4.00) h | dose proportionality of plasma exposure (AUC) after repeated dosing (Multiple ascending dose; 30–400 mg QD for 7 days, day 7): approximately dose-proportional; also recorded: dose-proportional increase | variability (CV%) of AUCtau and Cmax,ss (Multiple ascending dose; MAD): up to 96% | dose proportionality of AUC and Cmax after a single dose (Multiple ascending dose; MAD, day 1): less than dose-proportional increase | dose proportionality of Cmax after repeated dosing (Multiple ascending dose; MAD, day 7): less than dose-proportional increase | dose proportionality of Cmin after repeated dosing (Multiple ascending dose; MAD, day 7): slightly more than dose-proportional increase | Estimated mean slope, dose proportionality power model, Cmin,ss (Multiple ascending dose; MAD, day 7, N=21): 1.1852 | mean CSF/Cmax ratio (Multiple ascending dose; each cohort): less than 0.1% | time to steady-state (trough) concentrations (Multiple ascending dose; repeated QD dosing, each group): 5 days | CSF KM-819 concentration (Multiple ascending dose; ≥100 mg QD): measurable in more than half of the CSF samples
